Values after ≈ are worked out from the molar mass of the structure shown.
Legend:
[1] = Cytotoxicity against human […] cells assessed as growth inhibition after 72 hrs by SRB assay; format: functional; settings: Homo sapiens, HCT9, 72 h; read-out: ED50 (the source's name)
How it was run: (§1)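 Sulforhodamine B assay run by NCI-validated procedure. Cells grown at 37 °C under humidified 5% CO2 in RPMI-1640 with 25 mM HEPES, […] (w/v) sodium bicarbonate, 10% (v/v) FBS and 100 μg/mL kanamycin. Compounds came from DMSO stocks, with final DMSO ≤ 1% (v/v). Continuous exposure for 72 h. ED50 (μg/mL, 50% cell-number reduction) interpolated from dose-response data. Triplicate tests. Doxorubicin served as positive control.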

A549 = assay: Cytotoxicity against human A549 cells assessed as growth inhibition after 72 hrs by SRB assay; format: functional; settings: Homo sapiens, A549, 72 h; read-out: ED50 (the source's name); how it was run: as §1
[2] = Cytotoxicity against human KBVIN cells assessed as growth inhibition after 72 hrs by SRB assay; format: functional; settings: Homo sapiens, KBVIN, 72 h; read-out: ED50 (the source's name); how it was run: as §1
[3] = Cytotoxicity against human U87MG cells assessed as growth inhibition after 72 hrs by SRB assay; format: functional, U-87MG ATCC; settings: Homo sapiens, U-87 MG, 72 h; read-out: ED50 (the source's name); how it was run: as §1
CAKI-1 = assay: Cytotoxicity against human CAKI-1 cells assessed as growth inhibition after 72 hrs by SRB assay; format: functional; settings: Homo sapiens, CAKI-1, 72 h; read-out: ED50 (the source's name); how it was run: as §1
PC-3 = assay: Cytotoxicity against human PC3 cells assessed as growth inhibition after 72 hrs by SRB assay; format: functional; settings: Homo sapiens, PC-3, 72 h; read-out: ED50 (the source's name); how it was run: as §1
MCF7 = assay: Cytotoxicity against human MCF7 cells assessed as growth inhibition after 72 hrs by SRB assay; format: functional; settings: Homo sapiens, MCF7, 72 h; read-out: ED50 (the source's name); how it was run: as §1
1A9 = assay: Cytotoxicity against human 1A9 cells assessed as growth inhibition after 72 hrs by SRB assay; format: functional; settings: Homo sapiens, 1A9, 72 h; read-out: ED50 (the source's name); how it was run: as §1
KB = assay: Cytotoxicity against human KB cells assessed as growth inhibition after 72 hrs by SRB assay; format: functional; settings: Homo sapiens, KB, 72 h; read-out: ED50 (the source's name); how it was run: as §1
SK-MEL-2 = assay: Cytotoxicity against human SK-MEL-2 cells assessed as growth inhibition after 72 hrs by SRB assay; format: functional; settings: Homo sapiens, SK-MEL-2, 72 h; read-out: ED50 (the source's name); how it was run: as §1

Structure (SMILES)	EC50 [1]	EC50 (A549)	EC50 [2]	EC50 [3]	EC50 (CAKI-1)	EC50 (PC-3)	EC50 (MCF7)	EC50 (1A9)	EC50 (KB)	EC50 (SK-MEL-2)
C[C@H]1O[C@@H](O[C@H]2CC[C@]3(C)[C@H]4CC[C@]5(C)[C@@H](C6=CC(=O)OC6)CC[C@]5(O)[C@@H]4CC[C@]3(O)C2)[C@H](O)[C@H](O)[C@H]1O [ANTIAROSIDE A]	0.09 µg/mL (≈ 0.168 µM)	0.044 µg/mL (≈ 0.082 µM)	0.068 µg/mL (≈ 0.127 µM)	0.15 µg/mL (≈ 0.28 µM)	0.018 µg/mL (≈ 0.0335 µM)	0.078 µg/mL (≈ 0.145 µM)	0.063 µg/mL (≈ 0.117 µM)	0.02 µg/mL (≈ 0.0373 µM)	0.0097 µg/mL (≈ 0.0181 µM)	0.073 µg/mL (≈ 0.136 µM)
C[C@@H]1O[C@H](O[C@@H]2CC[C@]3(C=O)[C@H]4CC[C@]5(C)[C@@H](C6=CC(=O)OC6)CC[C@]5(O)[C@@H]4CC[C@]3(O)C2)[C@H](O)[C@H](O)[C@H]1O [ANTIAROSIDE C]	1.5 µg/mL (≈ 2.72 µM)	0.48 µg/mL (≈ 0.872 µM)	1.6 µg/mL (≈ 2.91 µM)	1.7 µg/mL (≈ 3.09 µM)	0.32 µg/mL (≈ 0.581 µM)	0.42 µg/mL (≈ 0.763 µM)	1.4 µg/mL (≈ 2.54 µM)	0.39 µg/mL (≈ 0.708 µM)	1.5 µg/mL (≈ 2.72 µM)	0.26 µg/mL (≈ 0.472 µM)
C[C@@H]1O[C@@H](O[C@@H]2CC[C@@]3(CO)[C@H](CC[C@@H]4[C@@H]3CC[C@]3(C)[C@@H](C5=CC(=O)OC5)CC[C@]43O)C2)[C@H](O)[C@H](O)[C@H]1O[C@@H]1O[C@H](CO)[C@@H](O)[C@H](O)[C@H]1O [ANTIAROSIDE D]	1.9 µg/mL (≈ 2.72 µM)	0.38 µg/mL (≈ 0.544 µM)	1.9 µg/mL (≈ 2.72 µM)	4.2 µg/mL (≈ 6.01 µM)	0.93 µg/mL (≈ 1.33 µM)	0.53 µg/mL (≈ 0.758 µM)	1 µg/mL (≈ 1.43 µM)	0.74 µg/mL (≈ 1.06 µM)	1.7 µg/mL (≈ 2.43 µM)	0.31 µg/mL (≈ 0.444 µM)
C[C@@H]1O[C@H](O[C@H]2CC[C@@]3(C(=O)O)[C@H](CC[C@@H]4[C@@H]3CC[C@]3(C)[C@@H](C5=CC(=O)OC5)CC[C@]43O)C2)[C@H](O)[C@H](O)[C@H]1O [ANTIAROSIDE E]	0.35 µg/mL (≈ 0.636 µM)	0.07 µg/mL (≈ 0.127 µM)	0.57 µg/mL (≈ 1.04 µM)	0.73 µg/mL (≈ 1.33 µM)	0.13 µg/mL (≈ 0.236 µM)	0.16 µg/mL (≈ 0.291 µM)	0.42 µg/mL (≈ 0.763 µM)	0.13 µg/mL (≈ 0.236 µM)	0.49 µg/mL (≈ 0.89 µM)	0.12 µg/mL (≈ 0.218 µM)
C[C@@H]1O[C@H](O[C@H]2CC[C@@]3(C(=O)O[C@@H]4O[C@H](CO)[C@@H](O)[C@H](O)[C@H]4O)[C@H](CC[C@@H]4[C@@H]3CC[C@]3(C)[C@@H](C5=CC(=O)OC5)CC[C@]43O)C2)[C@H](O)[C@H](O)[C@H]1O [ANTIAROSIDE F]	3.4 µg/mL (≈ 4.77 µM)	0.54 µg/mL (≈ 0.758 µM)	2.2 µg/mL (≈ 3.09 µM)	4.5 µg/mL (≈ 6.31 µM)	1.2 µg/mL (≈ 1.68 µM)	0.89 µg/mL (≈ 1.25 µM)	1.3 µg/mL (≈ 1.82 µM)	0.97 µg/mL (≈ 1.36 µM)	1.8 µg/mL (≈ 2.53 µM)	0.32 µg/mL (≈ 0.449 µM)
C[C@@H]1O[C@H](O[C@H]2CC[C@]3(C(=O)O)[C@H]4C[C@@H](O)[C@]5(C)[C@@H](C6=CC(=O)OC6)CC[C@]5(O)[C@@H]4CC[C@]3(O)C2)[C@H](O)[C@H](O)[C@H]1O [ANTIAROSIDE G]	–	5.3 µg/mL (≈ 9.1 µM)	–	–	–	–	17.5 µg/mL (≈ 30 µM)	–	–	–
C[C@H]1O[C@H](O[C@H]2CC[C@]3(C(=O)O)[C@H]4C[C@@H](O)[C@]5(C)[C@@H](C6=CC(=O)OC6)CC[C@]5(O)[C@@H]4CC[C@]3(O)C2)[C@H](O)[C@H](O)[C@H]1O [ANTIAROSIDE H]	2.5 µg/mL (≈ 4.29 µM)	0.76 µg/mL (≈ 1.3 µM)	7.1 µg/mL (≈ 12.2 µM)	7.3 µg/mL (≈ 12.5 µM)	1.5 µg/mL (≈ 2.57 µM)	1.8 µg/mL (≈ 3.09 µM)	3.1 µg/mL (≈ 5.32 µM)	1.4 µg/mL (≈ 2.4 µM)	5.9 µg/mL (≈ 10.1 µM)	1.3 µg/mL (≈ 2.23 µM)
C[C@@H]1O[C@H](O[C@H]2CC[C@@H]3[C@H]4CC[C@]5(C)[C@@H](C6=CC(=O)OC6)CC[C@]5(O)[C@@H]4CC[C@]3(O)C2)[C@H](O)[C@H](O)[C@H]1O [ANTIAROSIDE I]	2.9 µg/mL (≈ 5.55 µM)	0.36 µg/mL (≈ 0.689 µM)	2.3 µg/mL (≈ 4.4 µM)	3.6 µg/mL (≈ 6.89 µM)	1.1 µg/mL (≈ 2.1 µM)	0.9 µg/mL (≈ 1.72 µM)	1.3 µg/mL (≈ 2.49 µM)	0.83 µg/mL (≈ 1.59 µM)	2 µg/mL (≈ 3.83 µM)	0.3 µg/mL (≈ 0.574 µM)
C[C@]12CC[C@H](O)C[C@@]1(O)CC[C@@H]1[C@@H]2CC[C@]2(C)[C@@H]([C@]3(O)COC(=O)C3)CC[C@]12O [ANTIAROTOXININ A]	–	4.3 µg/mL (≈ 10.5 µM)	–	–	–	–	15 µg/mL (≈ 36.7 µM)	–	–	–
C[C@@H]1O[C@@H](O[C@H]2CC[C@]3(C=O)[C@H]4CC[C@]5(C)[C@@H](C6=CC(=O)OC6)CC[C@]5(O)[C@@H]4CC[C@]3(O)C2)[C@H](O)[C@H](O)[C@H]1O [CONVALLATOXIN]	0.0014 µg/mL (≈ 0.00254 µM)	0.0027 µg/mL (≈ 0.0049 µM)	0.013 µg/mL (≈ 0.0236 µM)	0.014 µg/mL (≈ 0.0254 µM)	0.0031 µg/mL (≈ 0.00563 µM)	0.094 µg/mL (≈ 0.171 µM)	0.0065 µg/mL (≈ 0.0118 µM)	0.03 µg/mL (≈ 0.0545 µM)	0.014 µg/mL (≈ 0.0254 µM)	0.0013 µg/mL (≈ 0.00236 µM)

— ChEMBL document CHEMBL3120107, “Cytotoxic cardiac glycosides and coumarins from Antiaris toxicaria” (2014)
